Reference: ChEMBL document CHEMBL2069177, “A prospective cross-screening study on G-protein-coupled receptors: lessons learned in virtual compound library design” (J Med Chem, 2012)

What follows are compounds tested against Beta-2 adrenergic receptor (Homo sapiens, UniProt P07550) (assay: Displacement of [3H]dihydroalprenolol from human ADRB2 expressed in HEK293T cells after 1 hr by liquid scintillation counter).
Type: cell-based, HEK-293T
Method in brief: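 HEK293T cells transiently transfected with ADRB2 using PEI, harvested 48 h later for membranes. Membranes incubated at room temperature for 1 h with 1 nM [3H]-dihydroalprenolol in HEPES pH 7.4 with CaCl2, MgCl2, NaCl and 0.5% BSA. Filtered on GF/C presoaked in PEI, washed with ice-cold buffer plus 500 mM NaCl. Compounds giving ≥50% inhibition at 10 µM went to concentration-response curves. Ki by nonlinear regression, n=3 in triplicate.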

Beta-2 adrenergic receptor, sequence (P07550 whole entry): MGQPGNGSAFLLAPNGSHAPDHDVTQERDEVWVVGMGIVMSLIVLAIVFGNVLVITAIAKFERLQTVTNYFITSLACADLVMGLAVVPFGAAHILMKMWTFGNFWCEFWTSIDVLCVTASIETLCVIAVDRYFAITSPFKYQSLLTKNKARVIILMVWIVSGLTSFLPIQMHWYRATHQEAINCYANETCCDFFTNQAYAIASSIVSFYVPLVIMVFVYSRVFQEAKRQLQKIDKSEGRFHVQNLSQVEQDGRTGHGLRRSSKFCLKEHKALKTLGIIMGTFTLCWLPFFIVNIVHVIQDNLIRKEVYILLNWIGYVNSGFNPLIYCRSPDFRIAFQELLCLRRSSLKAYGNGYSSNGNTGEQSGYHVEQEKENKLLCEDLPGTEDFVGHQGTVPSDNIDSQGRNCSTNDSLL

First: Cc1nc2ccc(O)c(CN(C)C)c2[nH]1
Second: CC(=O)c1c(CSc2ccccc2)oc2ccc(O)c(CN(C)C)c12
The Ki of the first is 1.6-fold lower: 25.1 µM for the first, 39.8 µM for the second. The first binds more tightly here.

Compared with `Cc1ccc(C(C)C)c(OCC(O)CN2CCN(CCO)CC2)c1` (configuration not stated), `Cc1ccc(C(C)C)c(OCC(O)CN2CCCCC2)c1` (configuration not stated) is 50-fold lower in Ki: 39.8 µM for the first, 0.794 µM for the second. The second binds more tightly here.

First: Cc1ccc(C)c(OCC(O)CNC2CCCC2)c1 (configuration not stated)
Second: O=C1Cc2ccccc2Sc2c(OCCN3CCCCC3)cccc21
The Ki of the first is 400-fold lower: 2 µM for the first, 794 µM for the second. The first binds more tightly here.

Each compound was assayed against Sphingosine 1-phosphate receptor 1 (Homo sapiens, UniProt P21453) (assay: Induction of beta-arrestin2 recruitment to human S1PR1 expressed in CHOK1 cells after 2 hrs by beta-galactosidase assay).
Sphingosine 1-phosphate receptor 1, sequence (P21453 whole entry): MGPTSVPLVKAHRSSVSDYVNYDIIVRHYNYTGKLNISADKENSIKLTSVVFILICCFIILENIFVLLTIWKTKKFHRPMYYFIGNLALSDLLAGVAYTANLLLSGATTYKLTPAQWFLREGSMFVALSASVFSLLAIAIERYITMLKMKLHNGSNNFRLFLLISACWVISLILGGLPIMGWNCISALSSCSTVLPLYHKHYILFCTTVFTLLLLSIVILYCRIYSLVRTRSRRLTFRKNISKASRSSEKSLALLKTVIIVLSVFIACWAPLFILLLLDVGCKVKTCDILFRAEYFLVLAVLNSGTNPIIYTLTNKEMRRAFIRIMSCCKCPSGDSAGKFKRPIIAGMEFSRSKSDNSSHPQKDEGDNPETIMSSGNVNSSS
Type: cell-based, CHO-K1
Method in brief: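 PathHunter enzyme-fragment-complementation CHO-K1 S1PR1 β-arrestin cells seeded at 10,000/well in OPTI-MEM and held overnight at 37 °C. Compound added for 2 h at 37 °C, then 1 h at room temperature. Lysed with detection reagent and read by chemiluminescence after 2 h dark. Recruitment referenced to AUY954 (1 µM). Hits with ≥30% recruitment went to dose-response. pEC50, n=1 in triplicate.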

Compared with `O=C(Nc1nc2ccc(-c3nc4ccccc4[nH]3)cc2s1)C1CCCCC1`, `Cc1ccc(S(=O)(=O)Nc2nc3n(n2)C(c2ccccc2)C=C(c2ccccc2)N3)cc1` (configuration not stated) is 2.5-fold higher in EC50: 20 µM for the first, 50.1 µM for the second.

`CC(=O)N1CCc2cc(Br)cc(S(=O)(=O)N3CCC(O)(c4cccc(C(F)(F)F)c4)CC3)c21` showed an EC50 of 31.6 µM.

The compounds below were run against Adenosine receptor A2a (Homo sapiens, UniProt P29274) (assay: Displacement of [3H]ZM241385 from human AA2AR expressed in HEK293T cells after 2 hrs by liquid scintillation counter).
Adenosine receptor A2a, sequence (P29274 whole entry): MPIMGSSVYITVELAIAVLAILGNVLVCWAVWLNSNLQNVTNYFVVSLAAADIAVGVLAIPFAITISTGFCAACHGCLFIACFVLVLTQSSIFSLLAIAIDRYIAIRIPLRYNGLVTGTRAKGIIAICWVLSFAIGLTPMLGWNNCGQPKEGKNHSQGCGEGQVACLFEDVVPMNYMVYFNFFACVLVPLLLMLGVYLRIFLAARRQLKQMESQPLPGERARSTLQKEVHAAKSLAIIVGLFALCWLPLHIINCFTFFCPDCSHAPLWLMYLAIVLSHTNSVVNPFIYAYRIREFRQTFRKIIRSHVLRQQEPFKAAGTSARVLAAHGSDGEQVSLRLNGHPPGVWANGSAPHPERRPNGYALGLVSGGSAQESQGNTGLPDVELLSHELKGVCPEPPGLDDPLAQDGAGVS
Type: cell-based, HEK-293T
Method in brief: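 Membranes of HEK293T cells stably expressing AA2AR (40 µg protein) incubated with 1.7 nM (final) [3H]ZM241385 in 50 mM Tris·HCl pH 7.4, 2 h at 25 °C with shaking. Nonspecific binding defined with 100 µM CGS21680. Filtered over GF/B, washed three times with ice-cold buffer. Compounds giving ≥50% inhibition at 10 µM went to concentration-response curves. pKi values, n=3 in duplicate.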

Going from `Cc1ccc2[nH]c3nc(SCC(=O)Nc4ncc(C)s4)nnc3c2c1` to `Cc1cc(NC(=O)CSc2nc3ccccc3c3nc4ccccc4n23)n[nH]1`, the Ki falls from 3.98 µM to 0.631 µM (6.3-fold). The second binds more tightly here.

`CC1=C(C(=O)Nc2nc3ccccc3s2)C(c2ccco2)C(C#N)=C(SCC(N)=O)N1` (configuration not stated) and `O=C(CCN1C(=O)c2ccccc2C1=O)Nc1nc2ccccc2s1` are within 1.5-fold of each other in Ki: 6.31 µM for the first, 5.01 µM for the second.

Going from `O=C1c2ccccc2C(=O)c2cc(OCC(O)CN3CCCCC3)ccc21` (configuration not stated) to `Cc1nc2[nH]c3ccccc3n2c(=O)c1CCOC(=O)C1CCCCC1`, the Ki falls from 5.01 µM to 2.51 µM (2-fold).

Going from `N#C/C(=N\Nc1ccc(S(N)(=O)=O)cc1)c1nc2ccccc2[nH]1` to `Nc1ccc(C(=O)Nc2ccc(O)c(-c3nc4ccccc4[nH]3)c2)cc1`, the Ki falls from 5.01 µM to 1.58 µM (3.2-fold).

First: COCC1=CC(O)N=C(Nc2nc(C)c3ccccc3n2)N1 (configuration not stated)
Second: CCOC(=O)c1nc[nH]c1/N=N/c1c(O)ccc2ccccc12
The Ki of the first is 2-fold lower: 0.631 µM for the first, 1.26 µM for the second. The first binds more tightly here.

Going from `CCCc1nn(C)c2c(=O)[nH]c(-c3cc(S(=O)(=O)N4CCN(C)CC4)ccc3OCC)nc12` [SILDENAFIL] to `Cc1n[nH]c(C)c1S(=O)(=O)N1CCC(C(=O)Nc2nc3c(C)cccc3s2)CC1`, the Ki rises from 0.2 µM to 1 µM (5-fold).

Going from `N/C(=N\C(=O)CN1C(=O)C2CCCCC2C1=O)Nc1nc2ccccc2s1` (configuration not stated) to `Cc1cccc2sc(NC(=O)CNS(=O)(=O)c3cccs3)nc12`, the Ki falls from 5.01 µM to 1.58 µM (3.2-fold).

Going from `N=C(NC(=O)C(Cc1ccccc1)N1C(=O)c2ccccc2C1=O)Nc1nc2ccccc2o1` (configuration not stated) to `CC1CCN(C(=O)c2ccc3c(=O)[nH]c4c(-c5ccccc5)nnn4c3c2)CC1`, the Ki falls from 3.98 µM to 2.51 µM (1.6-fold). The second binds more tightly here.

Compared with `COc1cc(/C=N/Nc2ncnc3sc4c(c23)CCCC4)ccc1O`, `N#CCSc1nc2cc(C(=O)N3CCC(C(N)=O)CC3)ccc2c2nc3ccccc3n12` is 5-fold lower in Ki: 5.01 µM for the first, 1 µM for the second. The second binds more tightly here.
